The test system of data set [1] is Pseudomonas aeruginosa. As to the kind of experiment: Antibacterial activity against Pseudomonas aeruginosa PAO1 assessed as growth inhibition at 10 mg/ml after 16 to 20 hrs. It is filed as functional, organism-based. In a few lines:
(§1)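 Disc diffusion: sterile filter discs loaded with 10 µl of a 10 mg/ml compound solution were placed on evenly inoculated LB or minimal medium agar plates and incubated 16–20 h at 37 °C. Growth inhibition around each disc was scored qualitatively (weak, partial, or strong). Controls were 10 µl of 1 mg/ml ampicillin and DMSO.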

The test system of data set [2] is Staphylococcus aureus. The data set is described as follows: Antibacterial activity against methicillin-resistant Staphylococcus aureus Mu50 assessed as growth inhibition at 10 mg/ml after 16 to 20 hrs in presence of 0.2 mM L-histidine. It is filed as functional, organism-based. The method, boiled down:
(§2)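 Histidine complementation disc assay. Discs soaked with 10 µl of a 10 mg/ml compound solution were placed on evenly inoculated minimal medium agar supplemented with 0.2 mM L-histidine, then incubated 16–20 h at 37 °C. Inhibition zones were scored by eye on a graded scale (strong, weak, partial, none).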

For data set [3], the system named is Staphylococcus aureus. As to the kind of experiment: Antibacterial activity against methicillin-resistant Staphylococcus aureus USA300 assessed as growth inhibition at 10 mg/ml after 16 to 20 hrs. It is filed as functional, organism-based. The method, boiled down: (§3)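 Disc diffusion assay. Sterile filter discs soaked with 10 µl of a 10 mg/ml compound solution were placed on evenly inoculated LB or minimal medium agar, then incubated 16–20 h at 37 °C. Growth inhibition was scored by eye on a graded scale from strong inhibition through weak or partial inhibition to none. DMSO served as the negative control.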

The subject of data set [4] is Staphylococcus aureus. The data set is described as follows: Antibacterial activity against clinical isolate of Staphylococcus aureus assessed as growth inhibition at 10 mg/ml after 16 to 20 hrs. It counts as functional, organism-based. The method, boiled down:
as §1

Data set [5] has as its system Pseudomonas aeruginosa. As to the kind of experiment: Antibacterial activity against Pseudomonas aeruginosa PAO1 assessed as growth inhibition at 10 mg/ml after 16 to 20 hrs in presence of 0.2 mM L-histidine. It is filed as functional, organism-based. In a few lines: (§4)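 Histidine complementation: minimal medium agar plates were supplemented with 0.2mM L-histidine and evenly inoculated. Filter discs soaked with 10 µl of 10 mg/ml compound were applied, and plates were incubated 16–20 h at 37 °C. Inhibition was scored qualitatively. Ampicillin (10 µl, 1 mg/ml) and DMSO served as controls.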

The subject of data set [6] is Escherichia coli. As to the kind of experiment: Antibacterial activity against Escherichia coli 1655 assessed as growth inhibition at 10 mg/ml after 16 to 20 hrs. It is filed as functional, organism-based. In a few lines: as §1
Data set [7] deals with Staphylococcus aureus. The data set is described as follows: Antibacterial activity against methicillin-resistant Staphylococcus aureus USA300 assessed as growth inhibition at 10 mg/ml after 16 to 20 hrs in presence of 0.2 mM L-histidine. It counts as functional, organism-based. The method, boiled down:
as §2

Data set [8] has as its system Escherichia coli. As to the kind of experiment: Antibacterial activity against Escherichia coli 1655 assessed as growth inhibition at 10 mg/ml after 16 to 20 hrs in presence of 0.2 mM L-histidine. It counts as functional, organism-based. In a few lines:
as §4

Data set [9] deals with Staphylococcus aureus. As to the kind of experiment: Antibacterial activity against methicillin-resistant Staphylococcus aureus Mu50 assessed as growth inhibition at 10 mg/ml after 16 to 20 hrs. It counts as functional, organism-based. In a few lines: as §3
Data set [10] has as its system Escherichia coli. As to the kind of experiment: Antibacterial activity against clinical isolate of Escherichia coli assessed as growth inhibition at 10 mg/ml after 16 to 20 hrs. It is filed as functional, organism-based. The method, boiled down:
as §1

Data set [11] has as its system Staphylococcus aureus. The data set is described as follows: Antibacterial activity against methicillin-resistant Staphylococcus aureus Mu50 assessed as growth inhibition at 1 mg/ml after 16 to 20 hrs in presence of 0.2 mM L-histidine. It is filed as functional, organism-based. The method, boiled down: (§5)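 Discs carrying 10 µl of a 1 mg/ml solution were placed on evenly inoculated minimal medium agar containing 0.2 mM L-histidine, then incubated 16–20 h at 37 °C. Inhibition zones were scored by eye as strong, weak, partial or none.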

Data set [12] in a line: Cytotoxicity against human CL1 cells expressing hTERT assessed as cell viability at 100 ug/ml after 24 hrs by trypan blue exclusion assay. It is filed as cell-based.
In data set [13] the test system is Staphylococcus aureus. As to the kind of experiment: Antibacterial activity against methicillin-resistant Staphylococcus aureus USA300 assessed as growth inhibition at 1 mg/ml after 16 to 20 hrs in presence of 0.2 mM L-histidine. It counts as functional, organism-based. In a few lines: as §5
Data set [14] concerns Staphylococcus aureus. As to the kind of experiment: Antibacterial activity against methicillin-resistant Staphylococcus aureus USA300 assessed as growth inhibition at 1 mg/ml after 16 to 20 hrs. It counts as functional, organism-based. The method, boiled down: (§6)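 Disc diffusion assay. Filter discs carrying 10 µl of a 1 mg/ml solution were placed on evenly inoculated LB or minimal medium agar plates, then incubated 16–20 h at 37 °C. Growth inhibition was scored by eye on a graded scale (strong, weak, partial, none).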

Data set [15] concerns Escherichia coli. As to the kind of experiment: Antibacterial activity against Escherichia coli 1655 assessed as growth inhibition at 1 mg/ml after 16 to 20 hrs in presence of 0.2 mM L-histidine. It is filed as functional, organism-based.
For data set [16], the system named is Escherichia coli. As to the kind of experiment: Antibacterial activity against Escherichia coli 1655 assessed as growth inhibition at 1 mg/ml after 16 to 20 hrs. It is filed as functional, organism-based.
Data set [17] concerns Pseudomonas aeruginosa. As to the kind of experiment: Antibacterial activity against Pseudomonas aeruginosa PAO1 assessed as growth inhibition at 1 mg/ml after 16 to 20 hrs in presence of 0.2 mM L-histidine. It is filed as functional, organism-based.
In data set [18] the test system is Staphylococcus aureus. The data set is described as follows: Antibacterial activity against clinical isolate of Staphylococcus aureus assessed as growth inhibition at 1 mg/ml after 16 to 20 hrs. It is filed as functional, organism-based.
Data set [19] relates to Staphylococcus aureus. As to the kind of experiment: Antibacterial activity against methicillin-resistant Staphylococcus aureus Mu50 assessed as growth inhibition at 1 mg/ml after 16 to 20 hrs. It is filed as functional, organism-based. In a few lines: as §6
Data set [20] deals with Escherichia coli. The data set is described as follows: Antibacterial activity against clinical isolate of Escherichia coli assessed as growth inhibition at 1 mg/ml after 16 to 20 hrs. It counts as functional, organism-based.
Data set [21] is described as follows: Cytotoxicity against human CL1 cells expressing hTERT assessed as cell viability at 100 ug/ml after 24 hrs by MTT assay. It counts as cell-based. For orientation: Formazan colour is commonly taken as a measure of viable cells.

Activity calls are given as the source filed them. No cut-off for these calls is given here.

Our source for the Activity values is ChEMBL document CHEMBL1250428, “Identification of novel bacterial histidine biosynthesis inhibitors using docking, ensemble rescoring, and whole-cell assays” (Bioorg Med Chem, 2010).

Consider `CC(=O)C1=C(O)C(=O)N(CCC(=O)O)[C@@H]1c1ccc(C(C)C)cc1`, for which the result in the data set with Pseudomonas aeruginosa [1], in the data set with Staphylococcus aureus [2], in the data set with Pseudomonas aeruginosa [5], in the data set on Escherichia coli [6], with Staphylococcus aureus [7] and in the data set with Escherichia coli [8] was Active. The result in the data set with Staphylococcus aureus [9] and in the data set on Escherichia coli [10] was Active. Further, the result in the data set with Staphylococcus aureus [3] and in the data set with Staphylococcus aureus [4] was inactive.

With `CSCC[C@@H](NCC[C@H](O)c1ccccc1)C(=O)O`, the result with Pseudomonas aeruginosa [1] was Active. Besides, the result in the data set on Staphylococcus aureus [3], with Staphylococcus aureus [4], with Escherichia coli [6], in the data set on Staphylococcus aureus [9] and with Escherichia coli [10] was inactive.

In the case of `O=C(O)C[C@H](c1ccncc1)c1c[nH]c2ccccc12`, the result in the data set on Pseudomonas aeruginosa [1], with Staphylococcus aureus [2], in the data set on Staphylococcus aureus [4], in the data set on Pseudomonas aeruginosa [5], with Staphylococcus aureus [7] and in the data set on Escherichia coli [8] was Active. In addition, the result in the data set with Staphylococcus aureus [9] and in the data set on Escherichia coli [10] was Active. Also, the outcome in the data set with Staphylococcus aureus [3] was inactive.

For the compound `CCN(CCc1ccccc1)C(=O)CSc1ncccc1C(=O)O`, the result in the data set on Staphylococcus aureus [2] and in the data set with Staphylococcus aureus [7] was inactive. Besides, the result with Pseudomonas aeruginosa [5], in the data set on Escherichia coli [6] and in the data set on Escherichia coli [8] was Active.

As to `CCCCc1cc(=O)oc2c(C)c(O[C@H](C)C(=O)O)ccc12`, the outcome in the data set with Pseudomonas aeruginosa [1], in the data set on Staphylococcus aureus [2], in the data set with Staphylococcus aureus [4], in the data set on Pseudomonas aeruginosa [5], in the data set on Staphylococcus aureus [7] and in the data set with Escherichia coli [8] was Active. For the same compound, in the data set on Staphylococcus aureus [9], the outcome was Active. The result in the data set on Staphylococcus aureus [3] was inactive.

Turning to `CC1(C)S[C@@H]2[C@H](NC(=O)[C@H](N)c3ccccc3)C(=O)N2[C@H]1C(=O)O` [AMPICILLIN], the outcome in the data set on Staphylococcus aureus [11], with Staphylococcus aureus [13], in the data set on Staphylococcus aureus [14], with Escherichia coli [16], in the data set with Staphylococcus aureus [18] and with Staphylococcus aureus [19] was Active. Besides, the result in the data set with Escherichia coli [20] was Active. For the same compound, the Activity result in [12] was “Non-toxic”. The result in the data set with Escherichia coli [15] and with Pseudomonas aeruginosa [17] was inactive.

As for `Cc1ncc(CO)c(CNc2ccc(Oc3ccccc3)cc2)c1O`, the outcome in the data set on Pseudomonas aeruginosa [1], with Staphylococcus aureus [3], in the data set on Staphylococcus aureus [4], in the data set with Escherichia coli [6] and with Staphylococcus aureus [9] was Active. The Activity result in [12] is “Toxic”.

`O=C(O)c1cccc(NC(=O)[C@H]2CCCC[C@@H]2C(=O)O)c1`: the result in the data set on Pseudomonas aeruginosa [1] was Active. Moreover, the result in the data set with Staphylococcus aureus [3], in the data set on Staphylococcus aureus [4], with Staphylococcus aureus [9] and in the data set with Escherichia coli [10] was inactive.

Consider `CCc1cc(=O)oc2c3c(c(C)c(OCC(=O)O)c12)OC(C)(C)C=C3`, for which the result in the data set on Pseudomonas aeruginosa [1], in the data set with Pseudomonas aeruginosa [5], in the data set with Escherichia coli [6], in the data set on Escherichia coli [8] and with Staphylococcus aureus [9] was Active. In addition, the outcome with Staphylococcus aureus [2], in the data set with Staphylococcus aureus [4], in the data set on Staphylococcus aureus [7] and in the data set with Escherichia coli [10] was inactive.

With `O=C1Nc2ccc(Cl)cc2C(c2cccc(O)c2)=N[C@H]1O`, the result in the data set on Pseudomonas aeruginosa [1], in the data set on Staphylococcus aureus [3], in the data set with Escherichia coli [6] and in the data set with Staphylococcus aureus [9] was Active.

With `C[C@@H](NC[C@@H](O)Cn1c2ccccc2c2ccccc21)C(=O)O`, the result in the data set on Pseudomonas aeruginosa [1], in the data set with Staphylococcus aureus [3], with Staphylococcus aureus [4], in the data set with Escherichia coli [6], in the data set on Staphylococcus aureus [9] and in the data set on Escherichia coli [10] was inactive.

In the case of `Cc1c(OCC(=O)O)ccc2c(-c3ccccc3)cc(=O)oc12`, the outcome in the data set on Pseudomonas aeruginosa [1], in the data set on Staphylococcus aureus [3], in the data set with Staphylococcus aureus [4], in the data set on Escherichia coli [6], with Staphylococcus aureus [9] and in the data set with Escherichia coli [10] was Active. In addition, the Activity result in [21] and in data set [12] was “Non-toxic” each time.

As to `O=C(O)CCCNC[C@@H](O)Cn1c2ccccc2c2ccccc21`, the outcome in the data set with Pseudomonas aeruginosa [1], in the data set on Pseudomonas aeruginosa [5], in the data set on Staphylococcus aureus [7] and with Escherichia coli [8] was inactive. Also, the outcome in the data set with Staphylococcus aureus [2], with Staphylococcus aureus [3], with Staphylococcus aureus [4] and in the data set with Staphylococcus aureus [9] was Active. Besides, in data set [12], the Activity result is on record as “Non-toxic”.

With `O=C(O)c1ccc([C@H](O)[C@@H](O)c2ccccc2)cc1`, the outcome with Pseudomonas aeruginosa [1] was inactive. The result in the data set with Staphylococcus aureus [3], with Staphylococcus aureus [4], in the data set with Escherichia coli [6] and in the data set on Staphylococcus aureus [9] was Active. The Activity entry in data set [12] is listed as “Toxic”.

For `CN(C)c1ccc(/C=N/Nc2ccc(S(=O)(=O)O)cc2)cc1`, the outcome in the data set on Staphylococcus aureus [3], in the data set on Staphylococcus aureus [4], in the data set with Staphylococcus aureus [9] and with Escherichia coli [10] was inactive.

Regarding `Cc1oc(C(=O)O)cc1COc1ccc2c3c(c(=O)oc2c1C)CCC3`, the outcome in the data set with Pseudomonas aeruginosa [1], in the data set on Staphylococcus aureus [3], with Escherichia coli [6] and in the data set with Escherichia coli [10] was inactive. In addition, the outcome with Staphylococcus aureus [4] and in the data set with Staphylococcus aureus [9] was Active.

On to `O=C(O)C[C@H](NCc1ccco1)C(=O)Cc1ccc(Cl)cc1`, for which the outcome in the data set with Staphylococcus aureus [3], in the data set with Staphylococcus aureus [4], in the data set on Escherichia coli [6], in the data set with Staphylococcus aureus [9] and with Escherichia coli [10] was inactive.

In the case of `CC(=O)C1C(O)C(=O)N(c2ccc(C(=O)O)cc2)[C@H]1c1ccccc1` (stereo partly specified), the result with Pseudomonas aeruginosa [1], in the data set with Staphylococcus aureus [3], in the data set on Staphylococcus aureus [4], with Escherichia coli [6], with Staphylococcus aureus [9] and in the data set on Escherichia coli [10] was Active. The outcome in the data set with Staphylococcus aureus [2], in the data set with Pseudomonas aeruginosa [5], in the data set on Staphylococcus aureus [7] and in the data set on Escherichia coli [8] was inactive.
